# Laboratory results: article PMC12461553 (RSC Advances, 2025)
# Experiments:
# [1] = tested on: BCL-2 and Survivin expression in MDA-MB-231 cells; test: Gene expression analysis by RT-qPCR; type: cell-based, human
# Method in brief: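 Cells were treated 48 h with varying test compound concentrations, then total RNA was extracted and checked spectrophotometrically. 2 μg RNA was reverse-transcribed to cDNA. BCL2 and Survivin transcripts were measured by RT-qPCR and quantified by the 2−ΔΔCt method against β2-microglobulin as reference gene.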
# BEAS-2B lung cells = test: SRB cytotoxicity assay, BEAS-2B normal cells; type: cell-based; settings: Homo sapiens, read-out: IC50 value, BEAS-2B lung cells
# Method in brief: (§1)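 Dose–response SRB assay: cells at 3000 per well were attached 24 h, then treated 48 h with test compound at 0.39–25 μM. They were TCA-fixed and stained with 0.057% SRB. Bound dye was dissolved in Tris base pH 10.5 and read at 510 nm. IC50 was fitted by non-linear regression.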
# 4T1 cells [2] = test: Annexin V-FITC/PI apoptosis assay, 4T1; type: cell-based, murine
# Method in brief: (§2)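 Cells were seeded at 1 × 10^5 per well and allowed to adhere 24 h, then treated 24 h with test compound (2, 4, 6 μM) alongside untreated controls. They were harvested, washed in PBS and stained with annexin V-FITC plus PI in binding buffer, 20 min, dark, room temperature. Flow cytometry gave percentages of viable, early apoptotic, late apoptotic and necrotic cells.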
# MCF-7 cells [3] = test: SRB cytotoxicity assay, MCF-7; type: cell-based, human
# MDA-MB-231 cells [4] = test: Cell cycle analysis; type: cell-based, human; settings: MDA-MB-231, 4 μM
# Method in brief: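 Cells were treated with test compound at 0.5, 1, 2 and 4 μM beside untreated controls. They were stained with propidium iodide and analysed by flow cytometry to give the percentages of cells in G1, S and G2/M phases.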
# MDA-MB-231 cells [5] = test: SRB cytotoxicity assay, MDA-MB-231; type: cell-based, human
# HEK-293 kidney cells = test: SRB cytotoxicity assay, HEK-293 normal cells; type: cell-based; settings: Homo sapiens, HEK293, read-out: IC50 value, HEK-293 kidney cells
# Method in brief: as §1
# 4T1 cells [6] = test: SRB cytotoxicity assay, 4T1; type: cell-based, murine
# Method in brief: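 Single-dose screen: cells in DMEM/10% FBS at 37 °C, 5% CO2, seeded at 3000 per well, attached 24 h, then exposed to test compound at 25 μM final for 48 h. Fixed in cold 10% TCA, 1 h, 4 °C; stained 0.057% SRB, 30 min, dark, room temperature; rinsed with 1% acetic acid; dye solubilised in Tris base pH 10.5; absorbance 510 nm; percent cell death.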
# MCF-7 cells [7] = test: Annexin V-FITC/PI apoptosis assay, MCF-7; type: cell-based, human
# Method in brief: as §2
# MCF-7 cells [8] = test: Cell cycle analysis; type: cell-based, human; settings: MCF-7, 6 μM
# Method in brief: (§3)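 Cells were seeded at 1 × 10^5 per well and attached 24 h, then exposed to test compound for 24 h. Doxorubicin (0.5 μM) and untreated controls were run alongside. Cells were harvested, washed with PBS and stained with PI/RNase solution for DNA content. Flow cytometry gave G1, S and G2/M fractions from fluorescence intensity using predefined gates.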
# 4T1 cells [9] = test: Cell cycle analysis; type: cell-based, murine; settings: 4T1, 6 μM
# Method in brief: as §3
# MDA-MB-231 cells [10] = test: 3D spheroid; type: cell-based, human; settings: 8 days
# Method in brief: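 Single-cell suspensions in 1.5% methylcellulose/DMEM with 20% FBS were seeded at 1 × 10^5 cells per well over a 1% agarose–DMEM base for non-adherent growth. Cells were treated with test compound (0.5, 1, 2 μM) or doxorubicin and incubated 8 days. Spheres (≥20 cells) were imaged by fluorescence microscopy and counted per microscopic field.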
structure (smiles),measurement,setting,value
"Cc1ccc(C(=O)c2c(-c3ccccc3)n(Cc3ccccc3)c(=O)c3c2c2ccccc2n3C)cc1 [9c, 2-Benzyl-9-methyl-4-(4-methylbenzoyl)-3-phenyl-2,9-dihydro-1H-pyrido[3,4-b]indol-1-one]",Expression of BCL-2,[1],significantly downregulated
same,Expression of Survivin,[1],significantly downregulated
same,IC50,BEAS-2B lung cells,7.18 ± 0.32 µM
same,Early apoptosis,"4T1 cells [2]; 4T1, 2 μM",13.5%
same,Total apoptosis,"4T1 cells [2]; 4T1, 2 μM",16.5%
same,Early apoptosis,"4T1 cells [2]; 4T1, 4 μM",19.2%
same,Total apoptosis,"4T1 cells [2]; 4T1, 4 μM",23.5%
same,Early apoptosis,"4T1 cells [2]; 4T1, 6 μM",22%
same,Total apoptosis,"4T1 cells [2]; 4T1, 6 μM",27.2%
same,cytotoxicity at 25 µM,"MCF-7 cells [3]; Homo sapiens, MCF7, 48 h, read-out: Average cell death (%) MCF-7",75.14 ± 0.02%
same,IC50,"MCF-7 cells [3]; Homo sapiens, MCF7, 48 h, read-out: IC50 value, MCF-7",4.34 ± 0.31 µM
same,Average cell death (%) MCF-7,"MCF-7 cells [3]; at 25 μM, 48 h, SRB assay",75.14 ±4.02%
same,G1 phase population,MDA-MB-231 cells [4],46.9%
same,G2/M population,MDA-MB-231 cells [4],41.9%
same,cytotoxicity at 25 µM,"MDA-MB-231 cells [5]; Homo sapiens, MDA-MB-231, 48 h, read-out: Average cell death (%) MDA-MB-231",94.7 ± 1.1%
same,IC50,"MDA-MB-231 cells [5]; Homo sapiens, MDA-MB-231, 48 h, read-out: IC50 value, MDA-MB-231",0.77 ± 0.03 µM
same,Selectivity for MDA-MB-231 breast cancer cells,MDA-MB-231 cells [5]; MDA-MB-231 over normal HEK-293 kidney and BEAS-2B lung cells,~10 fold
same,IC50,HEK-293 kidney cells,7.96 ± 0.04 µM
same,cytotoxicity at 25 µM,"4T1 cells [6]; Mus musculus, 4T1, 48 h, read-out: Average cell death (%) 4T1",72.34 ± 0.04%
same,IC50,"4T1 cells [6]; Mus musculus, 4T1, 48 h, read-out: IC50 value, 4T1",3.71 ± 0.39 µM
same,Average cell death (%) 4T1,"4T1 cells [6]; at 25 μM, 48 h, SRB assay",72.34 ±4.04%
same,Early apoptosis,"MCF-7 cells [7]; MCF-7, 2 μM",7.2%
same,Total apoptotic population (early + late),"MCF-7 cells [7]; MCF-7, 2 μM",11.3%
same,Early apoptosis,"MCF-7 cells [7]; MCF-7, 4 μM",8.05%
same,Total apoptotic population (early + late),"MCF-7 cells [7]; MCF-7, 4 μM",14.1%
same,Early apoptosis,"MCF-7 cells [7]; MCF-7, 6 μM",9.9%
same,Total apoptotic population (early + late),"MCF-7 cells [7]; MCF-7, 6 μM",16.5%
same,G1 phase population,MCF-7 cells [8],85.6%
same,G1 phase population,4T1 cells [9],50.1%
same,G2/M population,4T1 cells [9],41.1%
same,Number of spheres,"MDA-MB-231 cells [10]; MDA-MB-231, 0.5, 1, and 2 μM",reduced the number of spheres in a dose-dependent manner
same,Sphere formation,"MDA-MB-231 cells [10]; MDA-MB-231, methylcellulose",completely abrogated sphere formation
